Screening data deposited in PubChem by several laboratories.
PKA-R2B activ: PKA-R2B complex activation. P22694+P31323. PKA-R2B holoenzyme dissociation, Cy5-IP20 fluorescence polarization; R2B truncated from residue 108, S112A mutant; 0% DMSO only, 100% 113 µM cGMP. activation, % at 11.4 µM. hit rate 0.079% among 340,000;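 active means activation above a cutoff set at the mean over all compounds plus 3 SD, cut at about 18% in these data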;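 further: higher means more holoenzyme dissociation and a rise in polarization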
Rin1-Abl PPI inh: inhibitors of human Rin1-Abl protein interaction | hit rate 0.4% among 360,000 | P00519+Q13671 | inhibition, % at 7.35 µM | AID 588664 | TR-FRET Rin1/Abl binding, biochemical; in the data active means inhibition above about 5%, passing the limit was not always enough
UCH37 DUB inh: human UCH37 deubiquitinating enzyme inhibition. purified proteasome/UCH37, Ub-AMC cleavage fluorescence. hit rate 0.33% among 330,000. inhibition, % (test concentration not listed). Q9Y5K5;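 active means mean inhibition over replicate wells above about 20%, limit read from the data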
Target sequence (Q9Y5K5 whole entry, looked up): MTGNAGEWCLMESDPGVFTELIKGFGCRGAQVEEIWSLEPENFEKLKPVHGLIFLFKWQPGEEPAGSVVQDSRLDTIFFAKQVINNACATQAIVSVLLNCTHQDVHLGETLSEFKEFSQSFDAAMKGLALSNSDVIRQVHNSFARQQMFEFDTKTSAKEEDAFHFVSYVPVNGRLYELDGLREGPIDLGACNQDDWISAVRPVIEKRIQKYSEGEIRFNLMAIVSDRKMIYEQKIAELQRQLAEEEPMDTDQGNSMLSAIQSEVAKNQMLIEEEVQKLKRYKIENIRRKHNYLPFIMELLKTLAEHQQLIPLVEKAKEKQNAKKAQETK
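Schedule: 30 min plus 25 min, room temperature / Material: human UCH37 within purified proteasomes / Technique: AMC fluorescence intensity at 355/460 nm / Buffer or medium: pH 7.4 Tris-HCl (50 mM) with ovalbumin, ATP-MgCl2, DTT / Controls: wells without proteasome as full block, compound-free enzyme plus substrate as uninhibited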
PKA-R1A activ: activators of PKA-R1A complex; P00514+P68181; PKA-R1A dissociation, Cy5-IP20 fluorescence polarization; scaled: DMSO 0%, 113 µM cGMP 100%; activation, % at 11.4 µM; hit rate 0.083% among 340,000; AID 504707;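 active means percent activation above the mean of all tested compounds plus 3 SD, cut at about 19% in these data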;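 further: higher means more PKAc released from R1A so a rise in polarization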
Each line names hits and unclear results; the compound was inactive in the other large screens. An excerpt weighted towards active compounds, which were near 0.79% of everything screened.

CCN(CC)c1ccc(/C=C2\C(=N)N3N=C(CC(=O)N4CCOCC4)SC3=NC2=O)cc1	UCH37 DUB inh 21
CCCNC(=O)C(Cc1cccc(Cl)c1)NC(=O)c1ccc(C#N)cc1 (stereo not given)	UCH37 DUB inh 27
O=[N+]([O-])c1cc(Cl)c(O)c2ncccc12	UCH37 DUB inh 25
CN1CCN(CC#CC(C)(O)C2CC3C=CC2C3)CC1 (stereo not given)	UCH37 DUB inh 23
CC(=NO)c1ccc2c(c1)Cc1cc([N+](=O)[O-])ccc1-2	none (no result: UCH37 DUB inh)
CCOC(=O)c1cc(-c2ccc(/C=C3/C(=O)NC(=O)C(C#N)=C3C)o2)ccc1Cl	UCH37 DUB inh 22
O=C(c1ccco1)N1CCN(Cc2cc(=O)c(OCc3cccc(Cl)c3)co2)CC1	none
CC1CN(C(=O)c2ccc(S(=O)(=O)Nc3ccccc3F)cc2)CC(C)O1 (stereo not given)	none
O=C(NN=Cc1cn(Cc2cccc(F)c2)c2ccccc12)c1cc(O)cc(O)c1	none (no result: PKA-R2B activ, Rin1-Abl PPI inh, PKA-R1A activ)
O=C(Cc1ccc(F)cc1)N1CCC(CC2CC(c3ccc(Cl)cc3)=NO2)(C(=O)NCC2CCCCC2)CC1 (stereo not given)	UCH37 DUB inh 39
COc1ccccc1CNc1nc(NCc2ccccc2OC)c2sccc2n1	none (no result: PKA-R2B activ, UCH37 DUB inh, PKA-R1A activ)
NNC(=O)c1cc(Br)cs1	none
CCC(C(=O)O/N=C(\N)c1ccccc1)c1ccccc1 (stereo not given)	none
CC(C)COc1ccc(-c2nn(-c3ccccc3)cc2/C=C2/SC(=S)N(CC(=O)O)C2=O)cc1	UCH37 DUB inh 22
c1ccc(-c2nnc(-c3ccco3)o2)cc1	none
O=c1oc2c(O)c(O)cc3c(=O)oc4c(O)c(O)cc1c4c23	Rin1-Abl PPI inh 61 (no result: UCH37 DUB inh)
COc1ccc(CNc2ccc3cn[nH]c3c2)c(OC)c1OC	UCH37 DUB inh 22
Cc1cccc(C)c1C(=NCCCN(C)C)c1ccccc1	none
Nc1ccc2c(c1)Cc1cc([N+](=O)[O-])ccc1-2	UCH37 DUB inh 29
Cc1ccc(/C=C/C2=NN(C)C(=O)CC2)cc1	UCH37 DUB inh 21
O=C(c1ccccc1[N+](=O)[O-])N1CC2C3C=CC(C3)C2C1 (stereo not given)	none
CC(C)OC(=O)CSc1nnc(-c2ccncc2)n1N	none
CCCC(=O)NC(c1ccc(C(C)C)cc1)c1ccc2cccnc2c1O (stereo not given)	none (no result: UCH37 DUB inh)
C/C(C=NNC(=O)Cn1cncn1)=C/c1ccc(C(C)C)cc1	UCH37 DUB inh 23 (no result: PKA-R2B activ, Rin1-Abl PPI inh, PKA-R1A activ)
CC(CCc1ccc2c(c1)OCO2)=NNC(=O)c1ccccc1Cl	none (no result: PKA-R2B activ, Rin1-Abl PPI inh, PKA-R1A activ)
C[C@H]1CN(C2CCCCC2)C(=O)[C@@H]1CC(=O)NCc1ccccc1	none
COc1cccc(C2=N/C(=C\N(C)C)C(=O)O2)c1	UCH37 DUB inh 25
O=c1c(=Cc2cc([N+](=O)[O-])cc([N+](=O)[O-])c2O)sc2nc3ccccc3n12	UCH37 DUB inh 27 (no result: PKA-R2B activ, Rin1-Abl PPI inh, PKA-R1A activ)
CN1CC(=O)N2[C@H]3c4ccccc4OC[C@@H]3[C@H](c3ccccc3)[C@]2(C)C1=O	none
C#CCOCCOCCOCCNc1nc(N2CCN(C(=O)CCCCCCCCCCNC(=O)[C@H]([C@@H](C)CC)n3cc(CCCCN=C(N)N)nn3)CC2)nc(N2CCN(C(=O)CCCCCCCCCCNC(=O)[C@@H]([C@H](C)O)n3cc(C)nn3)CC2)n1	Rin1-Abl PPI inh 14 (no result: UCH37 DUB inh)
CC(C)=CCn1c2ccc(NC(=O)Nc3cccnc3)cc2c(=O)n1C	none (no result: PKA-R2B activ, UCH37 DUB inh, PKA-R1A activ)
COc1cc(C)c(Cl)cc1S(=O)(=O)n1cnc(C)c1	none
COc1cc(C=Nn2c(SC)nnc(C(C)(C)C)c2=O)ccc1O	UCH37 DUB inh 35 (no result: PKA-R2B activ, Rin1-Abl PPI inh, PKA-R1A activ)
CCCN(CCC)CCCNC(=O)Cn1cnc2sc(C)c(S(=O)(=O)N3CCC(C)CC3)c2c1=O	none
Cc1ccc2[nH]c(=O)c(CN(Cc3cccnc3)C(=S)NCCCN(C)C)cc2c1	none
CCS(=O)(=O)c1nn2c(N)c(/C=C3/C=CC(=O)C(OC)=C3)c(=O)nc2s1	UCH37 DUB inh 22
NC(=O)CSc1nnc2sc3ccccc3n12	UCH37 DUB inh 24
COc1ccccc1C(=O)NC(CCSC)C(=O)NCc1ccccn1 (stereo not given)	none
CNc1ncnc2c1ncn2[C@@H]1O[C@H](CO)[C@@H](O)[C@H]1O	none
Cc1ccc(Cn2ccc(=O)c(OCc3c(Cl)cccc3Cl)c2C)cc1	UCH37 DUB inh 25
O=C(NCc1cccc(C(F)(F)F)c1)c1ccc2sc([C@@H]3O[C@H](CO)[C@@H](O)[C@H]3O)nc2c1	none (no result: PKA-R2B activ, UCH37 DUB inh, PKA-R1A activ)
O=c1[nH]c2ccc(NC(=S)Nc3ccc(Cl)cc3Cl)cc2[nH]1	none
Cc1ccc(S(=O)(=O)NN=Cc2ccc(OCC(=O)NC(C)C)cc2)cc1	UCH37 DUB inh 28 (no result: PKA-R2B activ, Rin1-Abl PPI inh, PKA-R1A activ)
O=C(O)CCC(=NNc1ccc(S(=O)(=O)N2CCOCC2)cc1[N+](=O)[O-])c1cccs1	UCH37 DUB inh 20 (no result: PKA-R2B activ, Rin1-Abl PPI inh, PKA-R1A activ)
O=C1CSC(=Nc2ccccc2[N+](=O)[O-])N1	UCH37 DUB inh 29
CCn1c(=S)sc2nc(C)sc21	none
C#CCOCCOCCOCCNc1nc(N2CCN(C(=O)CCCCCCCCCCNC(=O)[C@@H](CCSC)n3cc(CCO)nn3)CC2)nc(N2CCN(C(=O)CCCCCCCCCCNC(=O)[C@H](CCCN=C(N)N)n3cc(C[C@@H](C)CC)nn3)CC2)n1	Rin1-Abl PPI inh 27 (no result: UCH37 DUB inh)
CCC(C)[C@H](NC(=O)NCCC1=CCCCC1)C(=O)OC (stereo not given in full)	UCH37 DUB inh 25
CC(=O)Oc1ccc(/C=N/NC2=NS(=O)(=O)c3ccccc32)cc1	none (no result: UCH37 DUB inh)
COc1cc([N+](=O)[O-])cc(/C=C2/SC(=S)N(Cc3ccccc3)C2=O)c1O	UCH37 DUB inh 21
C#CCOCCOCCOCCNc1nc(N2CCN(C(=O)CCCCCCCCCCNC(=O)Cn3cc(C[C@@H](C)O)nn3)CC2)nc(N2CCN(C(=O)CCCCCCCCCCNC(=O)[C@@H]([C@H](C)O)n3cc(C)nn3)CC2)n1	none
Cc1cc(C)n(CC(=O)N2c3ccccc3Sc3ccc(C(F)(F)F)cc32)n1	none
COc1cccc(C(=O)NCCC2=CCCCC2)c1	UCH37 DUB inh 25
Cc1c(NC(=O)COC(=O)c2ccc(S(=O)(=O)N3CCOCC3)cc2)c(=O)n(-c2ccccc2)n1C	none
O=c1[nH]cnc2c1C(c1ccc(Cl)cc1)c1c(nc[nH]c1=O)O2	Rin1-Abl PPI inh 7.7, PKA-R1A activ 19
C(=Nc1ccc(Nc2ccccc2)cc1)c1ccc2ccccc2c1	Rin1-Abl PPI inh 14
CC(=O)Oc1cc2cccc(OC(C)=O)c(=O)c2c(OC(C)=O)c1OC(C)=O	Rin1-Abl PPI inh 23
C#CCOCCOCCOCCNc1nc(N2CCN(C(=O)CCCCCCCCCCNC(=O)Cn3cc(CCCCCN)nn3)CC2)nc(N2CCN(C(=O)CCCCCCCCCCNC(=O)[C@@H]([C@H](C)O)n3cc(C)nn3)CC2)n1	Rin1-Abl PPI inh 11
Cc1ccc(S(=O)(=O)N2CCN(C(=O)N3CCOCC3)CC2)cc1C	none
